PMC8790739 (JACS Au, 2022)

How the values were obtained:
O. sativa calli [1] = assay: Evans blue viability assay, O. sativa calli; assay type: cell-based, Oryza sativa; details: 1 h, vacuum/compression infiltration, n = 4, Figure 2A, particularly dTat-Sar-EED5
A. thaliana cotyledons [2] = assay: Evans blue viability assay, A. thaliana cotyledons; assay type: cell-based, Arabidopsis thaliana; details: 1 h, vacuum/compression infiltration, n = 4, Figure 2A, particularly dTat-Sar-EED5
[3] = test system: A. thaliana root epidermal cells; assay: FM4-64 uptake into A. thaliana roots; assay type: cell-based, Arabidopsis thaliana; details: dTat-Sar-EED4 30 μM, FM4-64 10 μM, Figure 4B
How it was run: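 Roots of Col-0 seedlings (7–9 days) pretreated 30 min at 25 °C in 1/2 MS with 0.6% v/v DMSO or 30 μM ES9-17. FM4-64 (10 μM) then added, ± peptide, for 30 min at 25 °C in the dark. Confocal imaging at Ex/Em 488/620–680 nm. Mean intensity of manually segmented whole cytoplasm was divided by that of the apical plasma membrane, for more than 100 cells from 8 roots.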

E. gracilis cells [4] = assay: Evans blue viability assay, E. gracilis; assay type: cell-based, Euglena gracilis; details: 9 nM–90 μM peptide, 3 h at 26 °C, n = 3, Figure 2C
How it was run: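 Euglena gracilis was grown in CM medium pH 3.5 (26 °C, 100 rpm) to OD730 0.23, then incubated with peptide (9 nM–90 μM) for 3 h at 26 °C. Cells pelleted and stained with Evans blue 150 μg/mL for 20 min, washed three times, then live and dead cells counted microscopically. Viability = live/dead ratio relative to untreated cells. Three biological replicates, mean ± SD.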

M. polymorpha sporelings [5] = assay: Peptide-mediated Citrine transduction; assay type: cell-based, Marchantia polymorpha; details: 90 μM peptide, Citrine 200 μg/mL, 1 h at 22 °C, CLSM, Figure 2B
How it was run: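 Sporelings incubated 1 h at 22 °C in solution with 90 μM peptide and 200 μg/mL Citrine; Citrine alone served as control. Time-gated confocal detection (0.5–12.0 ns) at Ex/Em 510/546–566 nm.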

tobacco BY-2 cells = assay: Peptide-mediated Citrine transduction; assay type: cell-based, Nicotiana tabacum; details: for Citrine internalization into BY-2 cells at lower peptide concentrations: 9 nM–9 μM peptide (low concentrations), Figure S2; for Citrine fluorescence in the nuclei of BY-2 cells: 1 h incubation
How it was run: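 Exponentially growing BY-2 cells (OD600 0.5) mixed in a glass-bottom dish with Citrine plus peptide, or with individual peptide domains as controls, for 1 h at 26 °C. Citrine-only cells served as control. Uptake was imaged directly by confocal microscopy at Ex/Em 488/515–580 nm.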

C. reinhardtii cells [6] = assay: Colony formation viability assay, C. reinhardtii; assay type: cell-based, Chlamydomonas reinhardtii; details: for Cell death in C. reinhardtii (colony formation assay): 2.5 μM peptide, 20 min in TAP medium with 40 mM sucrose, n = 3, Figure 2C
How it was run: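 Log-phase Chlamydomonas reinhardtii wild-type cc125+ (2 days after subculture, grown in TAP at 23 °C under constant light) exposed to peptide (39 nM–2.5 μM) for 20 min in TAP with 40 mM sucrose. Cells washed, plated on TAP agar, colonies counted. Viability = colonies with peptide ÷ colonies without. Three biological replicates, mean ± SD.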

O. sativa calli [7] = assay: Peptide-mediated Citrine transduction; assay type: cell-based, Oryza sativa; details: 90 μM peptide, Citrine 200 μg/mL, CLSM, Figure 2B
How it was run: (§1)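 Col-0 cotyledons (seedlings 7–9 days) or Nipponbare calli (1 week on N6D, 30 °C, constant light) vacuum/compression-infiltrated with 200 μg/mL Citrine, with 90 μM peptide or alone as control. Incubation 1 h: cotyledons at 22 °C, calli at 30 °C. Washed twice with 1/2 MS plus 1% sucrose; confocal imaging at Ex/Em 488/515–560 nm.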

M. polymorpha sporelings [8] = assay: Evans blue viability assay, M. polymorpha sporelings; assay type: cell-based, Marchantia polymorpha; details: 1 h at 22 °C, n = 4, Figure 2A
How it was run: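 Marchantia polymorpha sporelings (Tak-1 × Tak-2 cross, held 4 days in water) incubated with peptide for 1 h at 22 °C, then stained with Evans blue 150 μg/mL. Stained (dead) and unstained (live) cells counted; viability taken from live/dead ratio. Boiled sporelings (95 °C, 10 min) served as 100% dead. Four biological replicates, mean ± SE, Dunnett's T3 versus 0 μM.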

[9] = test system: tobacco (Nicotiana tabacum) Bright Yellow-2 (BY-2) cells; assay: Evans blue cell viability assay, BY-2 cells; assay type: cell-based
A. thaliana cotyledons [10] = assay: Peptide-mediated Citrine transduction; assay type: cell-based, Arabidopsis thaliana; details: 90 μM peptide, Citrine 200 μg/mL, CLSM, Figure 2B
How it was run: as §1

E. gracilis cells [11] = assay: Peptide-mediated Citrine transduction; assay type: cell-based, Euglena gracilis; details: 9 μM peptide, Citrine 100 μg/mL, 3 h at 26 °C, CLSM, Figure 2D
How it was run: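 Euglena suspension (OD730 0.23) exposed to Citrine with or without peptide in culture medium in a 96-well plate, 3 h at 26 °C, shaking at 100 rpm. Confocal imaging: Citrine at Ex/Em 488/520–550 nm, chlorophyll at 488/660–720 nm.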

C. reinhardtii cells [12] = assay: Peptide-mediated Citrine transduction; assay type: cell-based, Chlamydomonas reinhardtii; details: 156 nM peptide, Citrine 100 μg/mL, 20 min (b14 says 3 h), CLSM, Figure 2D
How it was run: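 Log-phase Chlamydomonas cells suspended in TAP containing 156 nM peptide, 100 μg/mL Citrine and 40 mM sucrose, for 20 min. Cells washed and mounted on slides; Citrine-only cells served as control. Confocal imaging: Citrine at Ex/Em 488/520–550 nm, chlorophyll at 488/660–720 nm.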

[13] = 90 μM peptide, Citrine 100 μg/mL, CLSM, Figure 1D

Row | Substance | Concentrations at which toxic to O. sativa calli (O. sativa calli [1]) | Concentrations at which toxic to A. thaliana cotyledons (A. thaliana cotyledons [2]) | Cytotoxicity toward E. gracilis (E. gracilis cells [4]) | Citrine internalization into BY-2 cells at lower peptide concentrations (tobacco BY-2 cells; CLSM) | Citrine fluorescence in the nuclei of BY-2 cells (tobacco BY-2 cells; [13]) | Cell death in C. reinhardtii (colony formation assay) (C. reinhardtii cells [6]) | Cell death in M. polymorpha sporelings (M. polymorpha sporelings [8]) | further results
1 | rrrqrrkkr-(Sar)6-GWWG [dTat-Sar-EED4] | ≥ 90 µM | ≥ 90 µM | Neither peptide exhibited cytotoxicity | no Citrine internalization was observed | detected Citrine fluorescence in the nuclei of some cells | induced severe cell death | did not cause severe cell death | Enhancement of FM4-64 uptake, DMSO-treated samples ([3]; DMSO 0.6% v/v): slight; Enhancement of FM4-64 uptake, ES9-17-treated samples ([3]; ES9-17 30 μM): more pronounced; Citrine internalization into M. polymorpha sporelings (M. polymorpha sporelings [5]): Citrine internalization was observed; Citrine internalization into BY-2 cells, time-lapse CLSM (tobacco BY-2 cells; 90 μM peptide, Citrine 100 μg/mL, Figure 1C, Movies S1, S2): rapid internalization of Citrine into BY-2 cells within a few minutes; Toxicity to C. reinhardtii cells compared between the two peptides (C. reinhardtii cells [6]; concentrations of 156 nM or more, 20 min, colony formation assay, Figure 2C): slightly more toxic; Transfer of Citrine to the nucleus in O. sativa calli (O. sativa calli [7]; 1 h): such behavior was not detected; Citrine internalization into O. sativa calli (O. sativa calli [7]; 1 h at 30 °C): Citrine internalization was observed; Cytotoxicity to BY-2 cells after prolonged treatment ([9]; 90 μM for up to 48 h, n = 3, Figure S1): did not result in significant cytotoxicity; Toxicity to BY-2 cells compared between the two peptides ([9]; 1 h treatment, 9 μM to 9 mM, Figure 1B): less toxic than dTat-Sar-EED5; Transfer of Citrine to the nucleus in A. thaliana cotyledon cells (A. thaliana cotyledons [10]; 1 h): appeared to be transferred to the nucleus; Citrine internalization into A. thaliana cotyledons (A. thaliana cotyledons [10]; 1 h at 22 °C): Citrine internalization was observed
2 | rrrqrrkkr-(Sar)6-GFWFG [dTat-Sar-EED5] | ≥ 90 µM | ≥ 90 µM | Neither peptide exhibited cytotoxicity | negligible Citrine uptake | detected Citrine fluorescence in the nuclei of some cells | induced severe cell death | did not cause severe cell death | Citrine internalization into E. gracilis (E. gracilis cells [11]): Citrine was internalized; Citrine internalization into C. reinhardtii (C. reinhardtii cells [12]): Citrine was internalized
3 | (Sar)6-GFWFG [Sar-EED5] |  |  |  |  |  |  |  | Citrine uptake by BY-2 cells with individual peptide domains (tobacco BY-2 cells; 90 μM of each peptide domain, 1 h, Citrine 100 μg/mL, CLSM, Figure 1D): did not show Citrine uptake
